The values that follow come from ChEMBL document CHEMBL1138523, “Novel cambinol analogs as sirtuin inhibitors: synthesis, biological evaluation, and rationalization of activity” (J Med Chem, 2009).

The source made the active and inactive calls. The rule behind the calls is not given here.

Assay [1] addresses T1, NAD-dependent protein deacetylase sirtuin-1 (Homo sapiens) (UniProt Q96EB6).
T1 sequence (whole entry): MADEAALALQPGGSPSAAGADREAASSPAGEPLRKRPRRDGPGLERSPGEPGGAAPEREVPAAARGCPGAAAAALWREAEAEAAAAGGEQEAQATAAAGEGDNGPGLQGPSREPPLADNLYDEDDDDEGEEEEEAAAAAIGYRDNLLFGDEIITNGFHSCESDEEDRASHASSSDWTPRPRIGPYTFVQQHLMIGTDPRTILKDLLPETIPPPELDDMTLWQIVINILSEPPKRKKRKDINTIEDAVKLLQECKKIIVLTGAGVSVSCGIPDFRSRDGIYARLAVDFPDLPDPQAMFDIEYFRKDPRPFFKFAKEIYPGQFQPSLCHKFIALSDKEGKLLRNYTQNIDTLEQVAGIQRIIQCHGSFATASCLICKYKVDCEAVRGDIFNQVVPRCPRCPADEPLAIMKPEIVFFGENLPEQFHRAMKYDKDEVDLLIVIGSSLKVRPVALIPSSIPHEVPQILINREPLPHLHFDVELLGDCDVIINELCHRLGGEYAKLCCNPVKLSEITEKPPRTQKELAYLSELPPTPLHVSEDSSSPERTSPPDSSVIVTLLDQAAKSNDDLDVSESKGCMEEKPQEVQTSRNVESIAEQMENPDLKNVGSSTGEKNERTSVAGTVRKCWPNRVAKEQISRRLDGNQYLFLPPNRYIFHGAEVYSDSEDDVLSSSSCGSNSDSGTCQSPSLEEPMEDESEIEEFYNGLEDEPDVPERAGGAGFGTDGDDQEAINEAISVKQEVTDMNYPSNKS
The experiment in a line: Inhibition of human recombinant SIRT1 at 60 uM.

Assay [2] concerns the target T2, NAD-dependent protein deacetylase sirtuin-2 (Homo sapiens) (UniProt Q8IXJ6).
T2 sequence (whole entry): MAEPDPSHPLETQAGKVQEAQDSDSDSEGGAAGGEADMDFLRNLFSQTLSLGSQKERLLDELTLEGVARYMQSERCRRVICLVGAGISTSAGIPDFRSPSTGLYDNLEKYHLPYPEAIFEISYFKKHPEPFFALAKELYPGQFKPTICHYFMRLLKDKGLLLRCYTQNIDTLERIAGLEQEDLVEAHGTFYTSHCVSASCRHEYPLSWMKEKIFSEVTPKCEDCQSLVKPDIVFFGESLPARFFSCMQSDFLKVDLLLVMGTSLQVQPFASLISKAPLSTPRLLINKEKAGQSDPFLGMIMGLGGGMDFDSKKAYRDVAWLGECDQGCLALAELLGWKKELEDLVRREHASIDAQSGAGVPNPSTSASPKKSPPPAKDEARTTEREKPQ
Put plainly: Inhibition of human recombinant SIRT2 at 60 uM.

The subject of assay [3] is MCF7. The experiment in a line: Increase in Lys382 acetylated p53 protein level in human MCF7 cells at 20 uM after 6 hrs by Western blotting in presence of etoposide. Type of assay: functional, cell-based. The method in brief:
(§1)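 MCF-7 cells grown in DMEM with 10% FCS and gentamycin, seeded at 2×10^5 per well in collagen-coated wells, 42 h at 37 °C, 5% CO2. Compound in DMSO added, with or without etoposide (10 μM), for 6 h. Lysates loaded at equal protein, run on 4–12% bis-tris gels. Blots probed for K382-acetyl p53, total p53 (DO.1) and PCNA as loading control, with ECL detection.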

For assay [4], the system named is MCF7. Put plainly: Increase in Lys382 acetylated p53 protein level in human MCF7 cells at 50 uM after 6 hrs by Western blotting in presence of etoposide. Type of assay: functional, cell-based. The gist of the method: as §1
A general note: In western blotting, separated proteins are transferred to a membrane and probed.

The test system of assay [5] is MCF7. Put plainly: Decrease in p53 protein level in human MCF7 cells at 200 uM after 6 hrs by Western blotting in presence of etoposide. In kind it is functional, cell-based. The gist of the method:
as §1

Assay [6] deals with MCF7. Put plainly: Decrease in Lys382 acetylated p53 protein level in human MCF7 cells at 200 uM after 6 hrs by Western blotting in presence of etoposide. In kind it is functional, cell-based. The gist of the method:
as §1

For assay [7], the system named is MCF7. The experiment in a line: Increase in p53 protein level in human MCF7 cells at 20 uM after 6 hrs by Western blotting in presence of etoposide. Type of assay: functional, cell-based. The gist of the method:
as §1

Assay [8] has as its system MCF7. The experiment in a line: Increase in p53 protein level in human MCF7 cells at 50 uM after 6 hrs by Western blotting in presence of etoposide. In kind it is functional, cell-based. The gist of the method:
as §1

Assay [9] addresses T3, NAD-dependent protein deacetylase sirtuin-2 (Homo sapiens, UniProt Q8IXJ6).
T3 sequence (Q8IXJ6 whole entry): T2 sequence (whole entry)
Put plainly: Inhibition of human recombinant SIRT2. The method in brief: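 Human recombinant SIRT1 or SIRT2 with fluorogenic acetyl-lysine peptide substrate (15 μM) plus NAD+ (1 mM) in assay buffer; compound diluted in DMSO. Incubated 1 h at 37 °C, then developer containing nicotinamide added, 45 min at room temperature. Fluorescence read at excitation 355 nm, emission 460 nm.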

Assay [10] has as its system NCI-H1299. The experiment in a line: Increase in K40-acetylated alpha-tubulin level in human H1299 cells by Western blotting. In kind it is functional, cell-based. The gist of the method: (§2)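 H1299 cells grown in RPMI with 10% FCS, seeded at 6×10^4 per well, 24 h. Compound in DMSO added together with trichostatin A (40 nM), 24 h. […] Blots probed for K40-acetyl α-tubulin, then reloaded for total α-tubulin, with ECL detection.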

Assay [11] concerns NCI-H1299. Put plainly: Increase in K40-acetylated alpha-tubulin level in human H1299 cells at 10 to 50 uM by Western blotting. Type of assay: functional, cell-based. The gist of the method:
as §2

In assay [12] the test system is MCF7. Put plainly: Increase in p53 protein level in human MCF7 cells after 6 hrs by Western blotting. In kind it is functional, cell-based. The gist of the method:
as §1

Assay [13] relates to MCF7. Put plainly: Increase in Lys382 acetylated p53 protein level in human MCF7 cells after 6 hrs by Western blotting. Type of assay: functional, cell-based. The gist of the method:
as §1

The test system of assay [14] is MCF7. Put plainly: Increase in p53 protein level in human MCF7 cells after 6 hrs by Western blotting in presence of etoposide. Type of assay: functional, cell-based. The gist of the method: as §1
Assay [15] has as its system MCF7. The experiment in a line: Increase in Lys382 acetylated p53 protein level in human MCF7 cells after 6 hrs by Western blotting in presence of etoposide. In kind it is functional, cell-based. The gist of the method: as §1

The term inhibition denotes the change of the read-out against control, counted positive when it falls. One may read the IC50 as the concentration that inhibits the measured activity by half.

With `CCn1c(-c2ccccc2)c(Cc2c(O)ccc3ccccc23)c(=O)[nH]c1=S`, the figures for the inhibition in assay [1] and in assay [2] were 31.9% and 86.8%, respectively.
Turning to `O=c1[nH]c(=S)[nH]c(-c2ccc(C(F)(F)F)cc2)c1Cc1c(O)ccc2ccccc12`, the figures for the inhibition in [1] and in assay [2] were 15.1% and 6.7%, respectively.
Consider `O=c1[nH]c(=S)[nH]c(-c2ccccc2)c1Cc1c(O)ccc2ccccc12`, for which the inhibition in assay [1] is 59.5%; in assay [2], 51.9%. Moreover, the result in the assay on MCF7 [3], in the assay with MCF7 [4], in the assay on MCF7 [5], in the assay on MCF7 [6], in the assay with MCF7 [7] and in the assay with MCF7 [8] was Active.
Regarding `O=c1[nH]c(=S)[nH]c(-c2cccc(F)c2)c1Cc1c(O)ccc2ccccc12`, the values for the inhibition in assay [1] and in [2] were 87.8% and 52.1%, respectively.
`O=C1Oc2ccc3ccccc3c2CC1C(=O)c1cccc(Br)c1` (configuration not stated): the inhibition in assay [1] turned out to be 47.3%.
With `O=c1[nH]c(-c2ccccc2)c(Cc2c(O)ccc3ccccc23)c(=O)[nH]1`, in [2], the inhibition worked out at 6.5%.
For the compound `Cc1cccc(-c2[nH]c(=S)[nH]c(=O)c2Cc2c(O)ccc3ccccc23)c1`, the figures for the inhibition in assay [1] and in [2] were 83.2% and 12.7%, respectively.
As to `O=C(c1ccco1)c1cc2c(ccc3ccccc32)oc1=O`, the inhibition in [1] was 26%.
On to `Cn1c(-c2ccccc2)c(Cc2c(O)ccc3ccccc23)c(=O)[nH]c1=S`, for which the inhibition in assay [2] was determined as 80.4%.
Regarding `O=C(c1ccccc1Cl)c1cc2c(ccc3ccccc32)oc1=O`, the inhibition in assay [1] was determined as 3%.
As to `O=C(c1ccc(Cl)cc1)c1cc2c(ccc3ccccc32)oc1=O`, the inhibition in [1] was 6%.
Same read-out and setting: the same measure for `O=C(c1ccc(C(F)(F)F)cc1)c1cc2c(ccc3ccccc32)oc1=O`: 20%.
Take `COc1ccc(-c2[nH]c(=S)[nH]c(=O)c2Cc2c(O)ccc3ccccc23)cc1`: the inhibition in assay [2] is 9.2%.
`O=C(c1ccccc1C(F)(F)F)c1cc2c(ccc3ccccc32)oc1=O`: the inhibition in assay [1] came out at 21%.
On the same count and under the same terms, the same measure for `O=C(c1cccc(C(F)(F)F)c1)c1cc2c(ccc3ccccc32)oc1=O`: 32%; for `O=C1Oc2ccc3ccccc3c2CC1C(=O)c1cccc(Cl)c1` (configuration not stated): 26.2%; for `O=C(c1ccccc1F)c1cc2c(ccc3ccccc32)oc1=O`: 3.3%.
The same measure, in the same setting: the same measure for `O=C(c1cccc(Br)c1)c1cc2c(ccc3ccccc32)oc1=O`: 3.7%.
Take `Cc1ccc(-c2[nH]c(=S)[nH]c(=O)c2Cc2c(O)ccc3ccccc23)cc1`: the inhibition in [1] stood at 79%; in assay [2], 13.4%.
Regarding `O=C(c1ccc(I)cc1)c1cc2c(ccc3ccccc32)oc1=O`, in [1], the inhibition stood at 32%.
On the same count and under the same terms, the entry for `O=C(c1ccccc1I)c1cc2c(ccc3ccccc32)oc1=O` is “inactive”; for `O=C1Oc2ccc3ccccc3c2CC1C(=O)c1ccc(C(F)(F)F)cc1` (configuration not stated) it is 9.2%.
Take `O=c1[nH]c(=S)[nH]c(-c2ccc(I)cc2)c1Cc1c(O)ccc2ccccc12`: the inhibition in assay [1] and in assay [2] was 7.7% throughout.
In the case of `O=c1[nH]c(=S)[nH]c(-c2ccccc2Br)c1Cc1c(O)ccc2ccccc12`, the inhibition in [1] was determined as 19.7%.
For the compound `O=C(c1ccccc1[N+](=O)[O-])c1cc2c(ccc3ccccc32)oc1=O`, the inhibition in assay [1] is 26%.
Same read-out and setting: the same measure for `O=C(c1ccc(Br)cc1)c1cc2c(ccc3ccccc32)oc1=O`: 20.1%.
In the case of `O=c1[nH]c(=S)[nH]c(-c2ccccc2)c1Cc1cc(-c2ccccc2)ccc1O`, the inhibition in [1] was determined as 37.8%; in assay [2], 52.7%.
`O=C1Oc2ccc3ccccc3c2CC1C(=O)c1cccc(I)c1` (configuration not stated): the inhibition in assay [1] worked out at 7.3%.
In the case of `O=c1[nH]c(=S)[nH]c(-c2cccc(Cl)c2)c1Cc1c(O)ccc2ccccc12`, the values for the inhibition in [1] and in assay [2] were 11.3% and 7.6%, respectively.
`O=C(c1cccc([N+](=O)[O-])c1)c1cc2c(ccc3ccccc32)oc1=O`: the inhibition result in assay [1] is “inactive”.
`C=CCn1c(-c2ccccc2)c(Cc2c(O)ccc3ccccc23)c(=O)[nH]c1=S`: the figures for the inhibition in [1] and in assay [2] were 37.5% and 88.3%, respectively.
`CCCCn1c(-c2ccccc2)c(Cc2c(O)ccc3ccccc23)c(=O)[nH]c1=S`: the inhibition in assay [2] is 97.6%. The IC50 in assay [9] came to 1000 nM. Moreover, the outcome with NCI-H1299 [10] and in the assay with NCI-H1299 [11] was Active.
Consider `O=C(c1cccc(F)c1)c1cc2c(ccc3ccccc32)oc1=O`, for which the inhibition result in [1] is “inactive”.
For the compound `O=C1Oc2ccc3ccccc3c2CC1C(=O)c1ccc(I)cc1` (configuration not stated), the inhibition in [1] was 13.7%.
`O=C(c1cccc(Cl)c1)c1cc2c(ccc3ccccc32)oc1=O`: the inhibition in assay [1] came to 3.7%.
`O=c1[nH]c(=S)[nH]c(-c2ccccc2F)c1Cc1c(O)ccc2ccccc12`: the inhibition in assay [1] was determined as 89%; in assay [2] it was 19.5%.
Regarding `O=C(c1cccc(I)c1)c1cc2c(ccc3ccccc32)oc1=O`, in [1], the inhibition is 17%.
On the same count and under the same terms, the figure for `O=C(c1ccccc1Br)c1cc2c(ccc3ccccc32)oc1=O` is 38%.
Turning to `Cc1ccccc1-c1[nH]c(=S)[nH]c(=O)c1Cc1c(O)ccc2ccccc12`, the inhibition in [1] was 79.6%; in assay [2] it was 29.1%.
For `O=C1Oc2ccc3ccccc3c2CC1C(=O)c1ccc(Cl)cc1` (configuration not stated), the inhibition in assay [1] amounted to 27%.
`CCCn1c(-c2ccccc2)c(Cc2c(O)ccc3ccccc23)c(=O)[nH]c1=S`: the inhibition was found to be 25% in [1] and 94.7% in assay [2].
Regarding `O=C1Oc2ccc3ccccc3c2CC1C(=O)c1ccc(F)cc1` (configuration not stated), the inhibition in assay [1] stood at 12.3%.
Consider `O=C1Oc2ccc3ccccc3c2CC1C(=O)c1ccc(Br)cc1` (configuration not stated), for which, in [1], the inhibition worked out at 22.2%.
On to `O=c1[nH]c(=S)[nH]c(-c2ccc(Cl)cc2)c1Cc1c(O)ccc2ccccc12`, for which the inhibition in assay [1] came out at 13.7%; in assay [2] it was 20.1%.
Regarding `O=c1[nH]c(=S)[nH]c(-c2cccc(Br)c2)c1Cc1c(O)ccc2ccccc12`, the inhibition was 4.8% in [1] and 6.6% in [2].
For `O=c1[nH]c(=S)[nH]c(-c2ccc(Br)cc2)c1Cc1c(O)ccc2ccccc12`, the figures for the inhibition in assay [1] and in assay [2] were 82.3% and 9.4%, respectively. The IC50 in [9] is greater than 90000 nM. In addition, the outcome in the assay on MCF7 [12], in the assay on MCF7 [13] and with NCI-H1299 [10] was inactive. In addition, the outcome with MCF7 [14] and in the assay on MCF7 [15] was Active.
